Calls of active or inactive are those of the source. The calls are words filed in the database; no cut-off is given here.
Legend:
Porphyromonas gingivalis [1] = assay: Antibacterial activity against Porphyromonas gingivalis ATCC 33277 assessed as growth inhibition at 0.00625 to 2.5 ug/ml ug/ml after 24 hrs by microplate dilution assay; format: functional
Outline: (§1)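 Todd Hewitt broth with hemin (10 μg/mL) and vitamin K (1 μg/mL). 24-h cultures were diluted to OD660 0.2 and mixed 1:1 with serial dilutions in broth (compounds 10 to 1.25 μg/mL; penicillin G 2.5 to 0.00625 μg/mL). Plates were incubated 24 h at 37 °C anaerobically (N2–H2–CO2 75:10:15), then OD660 was read against no-compound control wells. Triplicates were given as mean ± SD; Student's t test was applied when inhibition was ≥20%.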

Streptococcus sobrinus [2] = assay: Antibacterial activity against Streptococcus sobrinus ATCC 33478 assessed as growth inhibition at 0.00625 to 2.5 ug/ml after 24 hrs by microplate dilution assay; format: functional, organism-based
Prevotella intermedia [3] = assay: Antibacterial activity against Prevotella intermedia ATCC 25611 assessed as growth inhibition at 0.00625 to 2.5 ug/ml ug/ml after 24 hrs by microplate dilution assay; format: functional, organism-based; outline: as §1
Fusobacterium nucleatum [4] = assay: Antibacterial activity against Fusobacterium nucleatum ATCC 25586 assessed as growth inhibition at 0.00625 to 2.5 ug/ml ug/ml after 24 hrs by microplate dilution assay; format: functional, organism-based; outline: as §1
Streptococcus mutans [5] = assay: Antibacterial activity against Streptococcus mutans ATCC 25175 assessed as growth inhibition at 0.00625 to 2.5 ug/ml after 24 hrs by microplate dilution assay; format: functional, organism-based
Prevotella intermedia [6] = assay: Antibacterial activity against Prevotella intermedia ATCC 25611 assessed as growth inhibition at 1.25 to 10 ug/ml after 24 hrs by microplate dilution assay; format: functional, organism-based; outline: as §1
Streptococcus sobrinus [7] = assay: Antibacterial activity against Streptococcus sobrinus ATCC 33478 assessed as growth inhibition at 1.25 to 10 ug/ml after 24 hrs by microplate dilution assay; format: functional, organism-based
Streptococcus mutans [8] = assay: Antibacterial activity against Streptococcus mutans ATCC 25175 assessed as growth inhibition at 1.25 to 10 ug/ml after 24 hrs by microplate dilution assay; format: functional, organism-based
Porphyromonas gingivalis [9] = assay: Antibacterial activity against Porphyromonas gingivalis ATCC 33277 assessed as growth inhibition at 1.25 to 10 ug/ml after 24 hrs by microplate dilution assay; format: functional; outline: as §1
Streptococcus mutans [10] = assay: Antibacterial activity against Streptococcus mutans ATCC 25175 assessed as growth inhibition at 10 ug/ml after 24 hrs by microplate dilution assay; format: functional, organism-based
Fusobacterium nucleatum [11] = assay: Antibacterial activity against Fusobacterium nucleatum ATCC 25586 assessed as growth inhibition at 1.25 to 10 ug/ml after 24 hrs by microplate dilution assay; format: functional, organism-based; outline: as §1
Streptococcus sobrinus [12] = assay: Antibacterial activity against Streptococcus sobrinus ATCC 33478 assessed as growth inhibition at 10 ug/ml after 24 hrs by microplate dilution assay; format: functional, organism-based

Compound | growth inhibition (GI) (Prevotella intermedia [6]) | growth inhibition (GI) (Streptococcus sobrinus [7]) | growth inhibition (GI) (Streptococcus mutans [8]) | other results
CC1(C)S[C@@H]2[C@H](NC(=O)Cc3ccccc3)C(=O)N2[C@H]1C(=O)O |  |  |  | growth inhibition (GI) (Porphyromonas gingivalis [1]): Active; growth inhibition (GI) (Streptococcus sobrinus [2]): Active; growth inhibition (GI) (Prevotella intermedia [3]): Active; growth inhibition (GI) (Fusobacterium nucleatum [4]): Active; growth inhibition (GI) (Streptococcus mutans [5]): Active
CC(C)=CCc1cc(-c2coc3cc(O)cc(O)c3c2=O)c(O)cc1O | Active | inactive | inactive | 
COc1c(CC=C(C)C)c(O)cc2c1C[C@H](c1ccc(O)c(CC=C(C)C)c1O)CO2 | Active |  |  | growth inhibition (GI) (Porphyromonas gingivalis [9]): Active; growth inhibition (GI) (Streptococcus mutans [10]): Active; growth inhibition (GI) (Fusobacterium nucleatum [11]): Active; growth inhibition (GI) (Streptococcus sobrinus [12]): Active
COc1cc2c(c(OC)c1CC=C(C)C)C[C@H](c1ccc(O)cc1O)CO2 | Active | inactive | inactive | 
COc1cc2oc(=O)c(-c3ccc(O)cc3O)cc2c(OC)c1CC=C(C)C | Active | inactive | inactive | 
COc1cc2c(c(OC)c1CC=C(C)C)C[C@H](C1=CC(=O)C(O)=C(CC=C(C)C)C1=O)CO2 | Active | inactive | inactive | 
COc1c(CC=C(C)C)c(O)cc2oc(=O)c(-c3ccc(O)cc3O)cc12 | Active | inactive | inactive | 
